Most compounds without a hit are left out; they make up all but 1.1% or so of the library.
FAS TE block – FAS thioesterase (human) inhibition. AID 602261. P49327. inhibition, % at 15 µM. 0.67% of 360,000 active. recombinant FAS-TE, OMFH fluorogenic substrate, fluorescence endpoint;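 active = compounds whose normalised, plate-corrected inhibition of enzyme fluorescence in the single-dose primary screen is 50% or more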;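 note: 0% = DMSO with enzyme and 100% = substrate without enzyme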
Arrestin-AP2 inh – human beta-arrestin and AP2 interaction inhibition. FITC-arrestin peptide / GST-AP2 beads, flow cytometry; AP2 beta2 appendage carries R879A mutation. inhibition, % at 10 µM. 0.31% of 340,000 active. AID 504490;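 active = inhibition above a set limit, near 3 SD of compounds lacking own fluorescence, cut at about 54% in these data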;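 note: plate controls were DMSO wells for no effect and 5 µM unlabelled arrestin peptide for full effect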
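System: GST-AP2 R879A glutathione beads | Also added: FITC-arrestin peptide, 50 nM | Times: 12 min plus 1 h, RT | Signal: Bead flow cytometry, FITC channel | Buffer or medium: PBS with 0.05% Tween 20 and 0.1% BSA | Read-out basis: Percent drop in bead-associated FITC signal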
GASC-1 inh – blocks human GASC-1 demethylase activity | Q9H3R0 | GST-JMJD2C(1-420) H3K9me3 demethylation, DELFIA europium | inhibition, % at 2.35 µM | 0.069% of 330,000 active | AID 2099;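 active = more than half of a compound's replicate wells show inhibition beyond 50%, single wells judged on their own value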;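 note: signal counts dimethyl H3K9 product captured on neutravidin plate; 0% = median of DMSO wells and 100% = 0.3 times that DMSO median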
SENP1 inh – inhibitors of human SENP1 SUMO protease catalytic domain | inhibition, % at 10 µM | 0.21% of 360,000 active | Q9P0U3 | recombinant SENP1 catalytic domain, CyPet-SUMO1-YPet FRET cleavage;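 active = inhibition at least 30% at 10 µM, raw YFP signal under a set limit, fluorescence ratio 0.5 to 1.5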;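 note: 0% = enzyme with DMSO and 100% = no enzyme wells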
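Compound: 10 µM single point, 0.5% DMSO; Test system: hSENP1 catalytic domain, recombinant; Timing: 50 min reaction at room temperature; Technique: FRET, CFP and YFP emission; Control set: no-enzyme wells low, DMSO-plus-enzyme wells high control.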
Arr AP2 CP1 – inhibitors of human beta-arrestin and AP2 interaction; shares compounds with Arrestin-AP2 inh; GST-AP2 beads, FITC arrestin peptide binding, flow cytometry; GST-fused beta2-adaptin appendage, R879A mutant; inhibition, % at 10 µM; 2% of 1,300 active; AID 504908;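 active = inhibition above a set limit, roughly 3 SD of non-fluorescent compound noise, cut at about 38% in these data; inactive = inhibition at or below that limit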;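 note: loss of bead fluorescence from 50 nM FITC arrestin peptide bound to appendage; 0% = negative control wells and 100% = excess unlabelled arrestin peptide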
Target sequence (P63010 whole entry, looked up, the tested form may be a part, one chain of several): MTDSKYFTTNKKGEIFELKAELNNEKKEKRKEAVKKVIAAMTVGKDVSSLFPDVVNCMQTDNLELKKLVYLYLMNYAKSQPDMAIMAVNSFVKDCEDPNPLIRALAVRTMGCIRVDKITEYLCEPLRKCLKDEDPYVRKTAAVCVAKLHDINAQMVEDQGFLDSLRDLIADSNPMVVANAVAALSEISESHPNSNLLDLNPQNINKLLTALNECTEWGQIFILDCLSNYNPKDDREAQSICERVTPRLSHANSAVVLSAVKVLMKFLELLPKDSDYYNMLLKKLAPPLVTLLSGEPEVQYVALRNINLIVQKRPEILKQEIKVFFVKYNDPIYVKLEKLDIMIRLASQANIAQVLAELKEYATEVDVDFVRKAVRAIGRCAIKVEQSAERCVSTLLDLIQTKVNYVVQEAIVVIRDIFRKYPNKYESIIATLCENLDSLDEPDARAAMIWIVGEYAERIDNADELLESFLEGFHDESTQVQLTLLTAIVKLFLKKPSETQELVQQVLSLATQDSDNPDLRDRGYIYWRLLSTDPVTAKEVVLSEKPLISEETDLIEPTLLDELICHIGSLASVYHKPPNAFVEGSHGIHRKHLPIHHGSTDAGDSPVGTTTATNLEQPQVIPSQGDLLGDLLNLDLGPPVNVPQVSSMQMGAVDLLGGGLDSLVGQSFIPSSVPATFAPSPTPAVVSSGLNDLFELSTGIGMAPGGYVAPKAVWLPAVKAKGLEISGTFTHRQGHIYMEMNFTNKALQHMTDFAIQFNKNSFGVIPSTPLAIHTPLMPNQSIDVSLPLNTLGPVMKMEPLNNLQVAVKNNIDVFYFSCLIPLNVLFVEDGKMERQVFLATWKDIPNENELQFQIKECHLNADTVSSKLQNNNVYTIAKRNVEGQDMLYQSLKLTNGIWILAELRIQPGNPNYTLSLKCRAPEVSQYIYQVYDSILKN
GST-FITC bead – disrupts GST binding to glutathione beads, arrestin-AP2 artifact. shares compounds with Arrestin-AP2 inh. GST-fluorescein binding to GSH beads, fluorescence, counter-screen. inhibition, % at 10 µM. 2% of 1,300 active. AID 588338;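 active = inhibition above 50%, about 3 SD of the inhibition seen with non-fluorescent compounds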;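 note: fluorescein maleimide labelled GST captured on 4 micron glutathione beads; higher means more loss of bead fluorescence from quenching or blocked binding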
Starred values were filed as active, the others as inactive.

O=C(NCc1ccccc1OC(F)(F)F)C1CCC(=O)N(Cc2ccccn2)C1 (stereo not given) was read as FAS TE block -4, Arrestin-AP2 inh 16, GASC-1 inh 6 and SENP1 inh 0.
`COCCCC1CCN(C(=O)c2cc(COc3ccc(C)nc3)on2)CC1` gave FAS TE block -5, Arrestin-AP2 inh 0, GASC-1 inh 8 and SENP1 inh -2.
`Cc1cc(Br)ccc1OCCNCc1ccccc1` gave FAS TE block 3, Arrestin-AP2 inh 56*, GASC-1 inh -4, SENP1 inh -2, Arr AP2 CP1 -2 and GST-FITC bead -13.
`COC(=O)c1ccc(C(=O)OC)c(NC(=O)N2c3ccccc3Sc3ccccc32)c1` gave FAS TE block 30, Arrestin-AP2 inh 38, GASC-1 inh 0 and SENP1 inh -13.
`Cn1nnc(NC(=S)NC(=O)c2cccc3c(Cl)cccc23)n1` gave FAS TE block 2, Arrestin-AP2 inh 56*, GASC-1 inh 6, SENP1 inh 3, Arr AP2 CP1 0 and GST-FITC bead -8.
CC(=O)C1=C(O)C(=O)N(c2ccc(C(=O)O)cc2)C1c1ccc([N+](=O)[O-])cc1 (stereo not given) was read as FAS TE block -6, Arrestin-AP2 inh -3, GASC-1 inh -25 and SENP1 inh 1.
O=C(NC1CCCc2ccccc21)c1ccc(CNc2c(N3CCOCC3)c(=O)c2=O)cc1 (stereo not given) was read as FAS TE block 2, Arrestin-AP2 inh -8, GASC-1 inh 4 and SENP1 inh -3.
Screening Cn1c(C(=O)NC2CCCCC2)cc2c(=O)n3ccccc3nc21 returned FAS TE block -3, Arrestin-AP2 inh 60*, GASC-1 inh -10, SENP1 inh -55, Arr AP2 CP1 -2 and GST-FITC bead -5.
O=C(COC(=O)c1ccc([N+](=O)[O-])cc1)NCCC1=CCCCC1 was read as FAS TE block 38, Arrestin-AP2 inh -1, GASC-1 inh 9 and SENP1 inh 2.
CC(OC(=O)C1CSC2(C)CCC(=O)N12)C(=O)Nc1ccc(F)cc1 (stereo not given) was read as FAS TE block -9, Arrestin-AP2 inh -3, GASC-1 inh 2, SENP1 inh 0, Arr AP2 CP1 -12 and GST-FITC bead -9.
`CNC(=O)CCCN1C(=O)c2ccccc2Sc2ncccc21` gave FAS TE block -6, Arrestin-AP2 inh 9, GASC-1 inh 4 and SENP1 inh -1.
Screening COc1cc2c(cc1NC(=O)/C=C/c1ccccc1)oc1ccccc12 returned FAS TE block 41, Arrestin-AP2 inh -2, GASC-1 inh 94 and SENP1 inh 0.
For O=C(NNC(=O)c1cccnc1)c1ccncc1 the results were FAS TE block -3, Arrestin-AP2 inh -7, GASC-1 inh 2 and SENP1 inh 1.
`CC(/C=N/Nc1nc2ccccc2[nH]1)=C\c1ccccc1` gave FAS TE block -6, Arrestin-AP2 inh 107*, GASC-1 inh 9, SENP1 inh -9, Arr AP2 CP1 1 and GST-FITC bead 9.
Screening OC(c1ccc(F)cc1)c1ncc(-c2ccc(Oc3ccccc3)cc2)[nH]1 (stereo not given) returned FAS TE block 12 and SENP1 inh -3.
Screening CC(C)Cn1c(N)c(C(=O)COC(=O)c2ccc(O)cc2O)c(=O)n(C)c1=O returned FAS TE block 0, Arrestin-AP2 inh -6, GASC-1 inh -1, SENP1 inh 2, Arr AP2 CP1 5 and GST-FITC bead -6.
CC(=O)N1N=C(c2ccc(Br)cc2)CC1c1cn(C)c2ccccc12 (stereo not given) was read as FAS TE block 15, Arrestin-AP2 inh 55*, GASC-1 inh 6, SENP1 inh -42 and Arr AP2 CP1 -6.
CCOC(=O)[C@H]1[C@H]2COc3ccc(OC)cc3[C@@H]2N2C(=O)c3cc(C)ccc3NC(=O)[C@@]12C was read as FAS TE block 0, Arrestin-AP2 inh 0, GASC-1 inh 52* and SENP1 inh 1.
`O=S1(=O)N=C(N(CCO)/N=C/c2ccncc2)c2ccccc21` gave FAS TE block 1, Arrestin-AP2 inh -11, GASC-1 inh 8 and SENP1 inh 0.
Screening CCCCOC(=O)CCN1C(=O)/C(=C2\SC(=S)N(CCC(=O)OCCCC)C2=O)SC1=S returned FAS TE block 0, Arrestin-AP2 inh 27, GASC-1 inh 1 and SENP1 inh 0.
Cc1cc(C)cc(NC(=O)Cn2c(=O)oc3cc(S(=O)(=O)N4CC(C)CC(C)C4)ccc32)c1 (stereo not given) was read as FAS TE block 21, Arrestin-AP2 inh 97*, GASC-1 inh 16, SENP1 inh 3, Arr AP2 CP1 -3 and GST-FITC bead -8.
`CCC(=O)c1ccc(OCC(=O)Nc2ccc3c(c2)OCCO3)cc1` gave FAS TE block -4, Arrestin-AP2 inh 8, GASC-1 inh 11, SENP1 inh 0, Arr AP2 CP1 -4 and GST-FITC bead -4.
For O=c1[nH]n(Cc2ccccc2)c2ccccc12 the results were FAS TE block -4, Arrestin-AP2 inh 59*, GASC-1 inh -3, SENP1 inh 3, Arr AP2 CP1 1 and GST-FITC bead -1.
Screening O=S(=O)(NCc1ccc2c(c1)OCO2)c1ccc(Cl)s1 returned FAS TE block 5, Arrestin-AP2 inh 105*, GASC-1 inh -4, SENP1 inh -8, Arr AP2 CP1 7 and GST-FITC bead -4.
Screening CC(=O)Oc1oc(-c2ccccc2)nc1C=Nc1ccc(N(C)C)cc1 returned FAS TE block -1, Arrestin-AP2 inh 24, GASC-1 inh 13 and SENP1 inh -8.
`CC(C)CCN1CCN(Cc2ccc(C#CC(C)(C)O)s2)CC1CCO` (stereo not given) gave FAS TE block 0, Arrestin-AP2 inh 62*, GASC-1 inh -14, SENP1 inh 0, Arr AP2 CP1 23 and GST-FITC bead -6.
CCOC(=O)C1CCN(c2cc3c(cc2NC(=O)c2ccccc2Br)n(C)c(=O)n3C)CC1 was read as FAS TE block 9, Arrestin-AP2 inh 34, GASC-1 inh -1, SENP1 inh -4, Arr AP2 CP1 8 and GST-FITC bead -2.
For COc1ccc(-c2nn(-c3ccccc3)cc2/C=N/NS(=O)(=O)c2ccccc2)cc1 the results were FAS TE block 26, Arrestin-AP2 inh 5, GASC-1 inh 5 and SENP1 inh 3.
For O=C(CCN1C(=O)/C(=C/c2ccccc2)SC1=S)NNC(=O)c1cccnc1 the results were FAS TE block -10, Arrestin-AP2 inh 106*, GASC-1 inh -1, SENP1 inh 2, Arr AP2 CP1 10 and GST-FITC bead 1.
Screening COc1ccccc1N1CCN(/N=C(\C)c2ccccc2O)CC1 returned FAS TE block 12, Arrestin-AP2 inh -15, GASC-1 inh -16 and SENP1 inh -1.

Compound activity deposited in PubChem by several laboratories.
